Published values gathered from unrelated publications.
Target: Vascular endothelial growth factor receptor 3 (FLT4, Homo sapiens, UniProt P35916)

Compound	effect on	mode	technique	tested at	quantity	value
CCCCN(CCCC)C(=O)CN1C[C@H](c2cc(OC)c3c(c2)OCO3)[C@@H](C(=O)O)[C@@H]1CC(C)(C)CCC	cell-free assay		competition with immobilised ligand	1 µM	remaining binding	100%
Cc1sc(C(=O)NC2COC2)cc1-n1cc(NC(=O)Nc2c(F)cccc2Cl)cn1	enzyme activity	inhibitor		10 µM	remaining activity	79.2%
Nc1ncnc2occ(-c3ccc(NC(=O)Nc4cc(C(F)(F)F)ccc4F)cc3)c12	cell-free assay			20 µM	remaining signal	0%
COc1cc2c(Nc3ccc(Br)cc3F)ncnc2cc1OCC1CCN(C)CC1	cell-free assay			0.5 µM	remaining signal	16.1%
O=C(Nc1cnn(-c2csc(C(=O)NC3COC3)c2)c1)Nc1c(F)cccc1Cl	enzyme activity	inhibitor		5 µM	remaining activity	86.2%
COc1cc2nccc(Oc3ccc(NC(=O)c4c5n(n(-c6ccc(F)cc6)c4=O)CCCC5)cc3)c2cc1OC	enzyme activity	inhibitor		0.1 µM	inhibition	47%
Cc1ccc(C(=O)NCc2ccsc2)cc1C#Cc1cn(C(C)C)c2ncnc(N)c12	enzyme activity	inhibitor		1 µM	activity vs control	-1%
O=C1Nc2ccc(Cl)cc2C1=Cc1cc(Cl)c(O)c(Cl)c1	cell-free assay			0.5 µM	remaining signal	87.3%
N#CC1(c2ccccn2)CCN(Cc2cc(C(=O)N3CCCC3)c(=O)n3ccccc23)CC1	cell-free assay		competition with immobilised ligand	1 µM	remaining binding	86%
COc1cc2ncnc(Nc3ccc(Oc4ccccc4)c(C)c3C)c2cc1OC	enzyme activity	inhibitor		1 µM	inhibition	12%
CC(C)(O)[C@H]1CC[C@H](Nc2ccc3ncc(-c4cccc(C(F)(F)F)c4)n3n2)CC1	enzyme activity	inhibitor		1 µM	remaining activity	83.5%
COc1cc(Cl)c(C(=O)N[C@@H](CN[C@H]2CC[C@@H](N)CC2)Cc2ccc(C#N)cc2)cc1-c1ccc(CN[C@H](C)c2ccc(C)cc2)o1	enzyme activity	inhibitor		1 µM	remaining activity	93%
CN(C(=O)c1ccccc1)c1cc(N(C)c2ccc3c(c2)CCc2ccc(C(=O)NCCN4CCOCC4)cc2C3=O)ccc1F	cell-free assay		competition with immobilised ligand	1 µM	remaining binding	87%
COc1ccc(COc2ccc(Cc3cnc(N)nc3N)cc2OC)cc1	cell-free assay			0.5 µM	remaining signal	105%
O=C(N[C@H]1CCCCC/C=C\C2C[C@@]2(C(=O)O)NC(=O)[C@@H]2C[C@@H](Oc3ccncc3)CN2C1=O)OC1CCCC1 (some centres unmarked)	cell-free assay		competition with immobilised ligand	1 µM	remaining binding	93%
O=C1NC(=O)c2cc(Nc3ccc(F)cc3)c(Nc3ccc(F)cc3)cc21	cell-free assay			0.5 µM	remaining signal	102%
CC(C)(O)c1cncc(-c2nc3ccc(F)cc3n2C2CC2)c1	cell-free assay		competition with immobilised ligand	1 µM	remaining binding	100%
CNC(=O)c1cc2c(Oc3ccc(NC(=O)C4(C(=O)Nc5ccc(F)cc5)CC4)cc3)ccnc2cc1OC	enzyme activity	inhibitor	radiometric	1 µM	inhibition	102%
CC(=O)N1CCC(c2ccc(C(=O)NC(=N)N)cc2C(F)(F)F)CC1	cell-free assay		competition with immobilised ligand	1 µM	remaining binding	89%
CC(C)(C)c1nc2c(s1)c1nc(N)ncc1c1ccc(NS(=O)(=O)c3c(F)cccc3F)c(F)c12	enzyme activity	inhibitor	radiometric	1 µM	remaining activity	76%
